Source: ChEMBL document CHEMBL4368903, “Identification of GSK3186899/DDD853651 as a Preclinical Development Candidate for the Treatment of Visceral Leishmaniasis” (J Med Chem, 2019)
In brackets after ≈: the same amount, converted by molar mass. Activity calls are given as the source filed them. The calls are words filed in the database; no cut-off is given here.

Tests used:
[1] = Toxicity in Crl:WI(Han) rat assessed as decrease in calcium levels at 1000 mg/kg/day, po via gavage for 7 days; assay type: organism-based; settings: in vivo, 168 h
[2] = Kinetic aqueous solubility of the compound in phosphate buffer at pH 7.4 by CLND assay; assay type: physicochemical; settings: phosphate buffer, read-out: Kinetic_solubility
Summary of the method: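 From 10 mM DMSO stock diluted 1:20 into pH 7.4 PBS, equilibrated 1 h at RT, filtered. Filtrate quantified by calibrated flow-injection CLND. Dynamic range 1–500 μM.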

Lymphoma cell line = test: Clastogenicity in mouse Lymphoma cells at 120 ug/ml; assay type: toxicity, cell-based
[3] = Therapeutic index, ratio of fCmax in conscious unrestrained telemetered Crl:WI(Han) rat at 300 mg/kg/day, po via gavage for 7 days measured on day 1 to fCmax in Leishmania donovani LV9 amastigotes infected BALB/c mouse at 25 mg/kg, po administered bid for 10 days measured on day 1; assay type: organism-based; settings: in vivo, read-out: TI
Summary of the method: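 Index = free Cmax on day 1 of the rat cardiovascular study / free Cmax on day 1 of the mouse efficacy model. Rat arm: conscious, unrestrained, telemetered male CRL:WI(Han) rats given a single oral dose (up to 1000 mg/kg). Mouse arm: female BALB/c infected i.v. with L. donovani LV9 amastigotes, dosed orally twice daily from day 7 post-infection in 0.5% HPMC, 0.4% Tween 80, 0.5% benzyl alcohol.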

[4] = target: Voltage-gated inwardly rectifying potassium channel KCNH2 (Homo sapiens, UniProt Q12809); test: Inhibition of human ERG by patch clamp assay
Sequence of Voltage-gated inwardly rectifying potassium channel KCNH2 (Q12809 whole entry): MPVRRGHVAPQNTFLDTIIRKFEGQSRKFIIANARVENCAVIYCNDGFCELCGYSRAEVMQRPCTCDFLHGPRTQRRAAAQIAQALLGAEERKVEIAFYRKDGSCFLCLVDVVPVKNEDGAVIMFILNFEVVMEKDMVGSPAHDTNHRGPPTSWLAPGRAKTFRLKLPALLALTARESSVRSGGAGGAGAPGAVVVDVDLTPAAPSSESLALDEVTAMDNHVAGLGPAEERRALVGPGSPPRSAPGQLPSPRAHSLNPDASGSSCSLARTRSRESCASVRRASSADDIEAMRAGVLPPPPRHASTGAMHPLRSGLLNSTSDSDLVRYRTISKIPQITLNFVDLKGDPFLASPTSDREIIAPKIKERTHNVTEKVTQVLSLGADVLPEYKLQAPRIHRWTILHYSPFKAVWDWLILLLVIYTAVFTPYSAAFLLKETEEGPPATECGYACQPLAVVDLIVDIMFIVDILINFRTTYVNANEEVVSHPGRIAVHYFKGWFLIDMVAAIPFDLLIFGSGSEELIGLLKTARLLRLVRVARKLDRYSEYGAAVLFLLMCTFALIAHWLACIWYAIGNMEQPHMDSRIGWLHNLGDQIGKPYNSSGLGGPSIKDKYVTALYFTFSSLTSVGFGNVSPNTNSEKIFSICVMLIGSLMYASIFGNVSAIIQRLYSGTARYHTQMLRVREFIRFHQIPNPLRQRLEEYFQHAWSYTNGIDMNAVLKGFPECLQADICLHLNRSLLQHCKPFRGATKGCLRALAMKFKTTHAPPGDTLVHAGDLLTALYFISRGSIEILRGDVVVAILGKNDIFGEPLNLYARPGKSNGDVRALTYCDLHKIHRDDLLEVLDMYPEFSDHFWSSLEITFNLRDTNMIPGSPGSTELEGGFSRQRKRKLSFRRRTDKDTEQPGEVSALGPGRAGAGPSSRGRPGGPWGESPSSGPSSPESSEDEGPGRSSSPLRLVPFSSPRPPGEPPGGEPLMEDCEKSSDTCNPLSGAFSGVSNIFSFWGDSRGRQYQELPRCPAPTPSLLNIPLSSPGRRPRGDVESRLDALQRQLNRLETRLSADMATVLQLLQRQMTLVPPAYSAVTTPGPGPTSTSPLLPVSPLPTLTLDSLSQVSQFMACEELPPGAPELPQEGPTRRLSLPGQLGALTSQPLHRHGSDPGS

[5] = Toxicity in rabbit cardiac ventricular wedge assessed as QT shortening at 30 uM relative to control; assay type: tissue-based, Oryctolagus cuniculus, Cardiac ventricle
[6] = Toxicity in Crl:WI(Han) rat assessed as drug tolerability dose at 100 to 1000 mg/kg/day, po via gavage for 7 days; assay type: organism-based; settings: in vivo, read-out: Activity
Summary of the method: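 Male Crl:WI(Han) rats dosed by oral gavage once daily in a 7-day repeat-dose study at 100, 300 and 1000 mg/kg/day. Tolerated doses judged from in-life and clinical signs, macroscopic observations, histopathology, clinical pathology and liver gene expression profiling versus controls.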

Leishmania donovani [7] = test: Antileishmanial activity against Leishmania donovani […] in human THP1 cells by intramacrophage assay; assay type: functional, organism-based; settings: Leishmania donovani, THP-1
[8] = Toxicity in Crl:WI(Han) rat assessed as increase in ALP at 1000 mg/kg/day, po via gavage for 7 days; assay type: organism-based; settings: in vivo, 168 h
Summary of the method: (§1)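 Male Crl:WI(Han) rats given oral gavage daily for 7 days at 100, 300 and 1000 mg/kg/day. Clinical signs, macroscopic findings, clinical pathology versus controls, and a liver gene expression panel for hepatic toxicity mechanisms.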

Cytochrome P450 3A4 = Cytochrome P450 3A4 (Homo sapiens, UniProt P08684); test: Inhibition of CYP3A4 in human liver microsomes using midazolam as substrate preincubated for 20 mins followed by substrate addition and measured after 5 mins by LC-MS/MS analysis; assay type: ADME
Sequence of Cytochrome P450 3A4 (P08684 whole entry): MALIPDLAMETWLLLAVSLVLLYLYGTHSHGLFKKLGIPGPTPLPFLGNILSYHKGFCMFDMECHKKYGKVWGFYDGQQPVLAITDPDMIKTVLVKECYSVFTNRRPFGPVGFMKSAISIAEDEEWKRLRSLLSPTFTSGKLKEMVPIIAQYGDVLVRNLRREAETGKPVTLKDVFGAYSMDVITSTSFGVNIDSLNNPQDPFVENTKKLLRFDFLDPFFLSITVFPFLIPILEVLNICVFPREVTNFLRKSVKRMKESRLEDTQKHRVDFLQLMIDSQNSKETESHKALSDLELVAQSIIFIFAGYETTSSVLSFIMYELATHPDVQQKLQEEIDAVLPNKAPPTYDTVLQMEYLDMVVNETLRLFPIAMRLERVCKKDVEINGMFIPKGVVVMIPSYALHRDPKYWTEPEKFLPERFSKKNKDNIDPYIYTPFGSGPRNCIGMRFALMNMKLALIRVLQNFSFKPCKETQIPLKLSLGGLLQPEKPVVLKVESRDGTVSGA
Summary of the method: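 Pooled human liver microsomes (final 0.1 mg/mL) with midazolam marker substrate, monitoring CYP3A4-specific metabolite. Test compound at eight concentrations, 0.1–100 μM, final organic ≤0.5%. Preincubated at 37 °C for 20 min, then substrate or cofactor added and incubated 5 min at 37 °C. Stopped with ice-cold acetonitrile; LC-MS/MS read-out gives pIC50.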

Leishmania donovani [9] = test: Antileishmanial activity against Leishmania donovani LV9 amastigotes infected in BALB/c mouse assessed as suppression of parasite load within liver at 25 mg/kg, po administered bid for 10 days relative to control; assay type: functional
Summary of the method: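 Female BALB/c mice, 5 per group, infected i.v. with about 2×10^7 L. donovani LV9 amastigotes harvested from infected hamster spleen. Oral dosing starts day 7 post-infection, in 0.5% HPMC/0.4% Tween 80/0.5% benzyl alcohol, or 10% DMSO/60% PEG400/30% water for the 5-day 50 mg/kg regimen. Dosing solutions made fresh daily. Killed day 14 (5-day) or 19 (10-day). Liver smears give LDU (amastigotes/500 nucleated cells × organ weight). Mean LDU compared with vehicle control gives % suppression.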

[10] = Ratio of AUC (0 to 24 hrs) in conscious unrestrained telemetered Crl:WI(Han) rat at 300 mg/kg/day, po via gavage for 7 days measured on day 7 to AUC (0 to 24 hrs) in Leishmania donovani LV9 amastigotes infected BALB/c mouse at 25 mg/kg, po administered bid for 10 days measured on day 10; assay type: ADME, organism-based; settings: in vivo, read-out: TI
Summary of the method: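 Index = AUC0–24 on day 7 of the rat study / AUC0–24 on day 10 of the mouse efficacy model. Rat arm: male Crl:WI(Han) rats, oral gavage once daily for 7 days at 100, 300 or 1000 mg/kg/day. Mouse arm: female BALB/c infected i.v. with ~2×10^7 L. donovani LV9 amastigotes, dosed orally twice daily for 10 days from day 7 post-infection in 0.5% HPMC, 0.4% Tween 80, 0.5% benzyl alcohol.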

[11] = Intrinsic clearance in human liver microsomes at 0.5 uM after 3 to 30 mins in presence of NADPH by UPLC-MS/MS analysis; assay type: ADME, Microsome
Summary of the method: (§2)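 0.5 μM compound with female CD1 mouse or human liver microsomes, started with excess NADPH in 50 mM potassium phosphate pH 7.4. Aliquots at 0, 3, 6, 9, 15 and 30 min quenched in acetonitrile with internal standard. UPLC-MS/MS; rate constant from exponential decay of compound/IS ratio. Verapamil as positive control.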

[12] = Intrinsic clearance in CD1 mouse liver microsomes at 0.5 uM after 3 to 30 mins in presence of NADPH by UPLC-MS/MS analysis; assay type: ADME, Microsome; summary of the method: as §2
[13] = Toxicity in Crl:WI(Han) rat assessed as decrease in hemoglobin levels at 300 to 1000 mg/kg/day, po via gavage for 7 days; assay type: organism-based; settings: in vivo, 168 h
[14] = Toxicity in Crl:WI(Han) rat assessed as decrease in total protein levels at 300 mg/kg/day, po via gavage for 7 days; assay type: organism-based; settings: in vivo, 168 h
[15] = Toxicity in Crl:WI(Han) rat assessed as effect on liver gene expression in liver at 100 to 1000 mg/kg/day, po via gavage for 7 days; assay type: organism-based; settings: in vivo, 168 h; summary of the method: as §1
[16] = Toxicity in Crl:WI(Han) rat assessed as increase in plasma glucose levels at 1000 mg/kg/day, po via gavage for 7 days; assay type: organism-based; settings: in vivo, 168 h; summary of the method: as §1
[17] = Toxicity in Crl:WI(Han) rat assessed as decrease in albumin levels at 300 mg/kg/day, po via gavage for 7 days; assay type: organism-based; settings: in vivo, 168 h
[18] = Toxicity in Crl:WI(Han) rat assessed as increase in CYP1A1 gene expression in liver at 100 to 1000 mg/kg/day, po via gavage for 7 days; assay type: organism-based; settings: in vivo, 168 h; summary of the method: as §1
[19] = Toxicity in Crl:WI(Han) rat assessed as effect on macro observations parameters at 100 to 1000 mg/kg/day, po via gavage for 7 days; assay type: organism-based; settings: in vivo, 168 h; summary of the method: as §1
[20] = Mutagenicity in Salmonella typhimurium at 1500 ug/plate by Ames test; assay type: toxicity; settings: salmonella enterica subsp. enterica serovar typhimurium
[21] = Toxicity in Crl:WI(Han) rat assessed as increase in triglycerides levels at 300 mg/kg/day, po via gavage for 7 days; assay type: organism-based; settings: in vivo, 168 h; summary of the method: as §1
[22] = Cardiotoxicity in Crl:WI(Han) rat up to 1000 mg/kg, po via gavage; assay type: toxicity, organism-based; settings: in vivo
Summary of the method: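 Conscious unrestrained telemetered male CRL:WI(Han) rats given a single oral dose of vehicle or test article up to 1000 mg/kg. Cardiovascular and electrocardiographic parameters monitored.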

[23] = Toxicity in Crl:WI(Han) rat assessed as effect on life and clinical signs at 100 to 1000 mg/kg/day, po via gavage for 7 days; assay type: organism-based; settings: in vivo, 168 h; summary of the method: as §1
[24] = target: Cyclin-dependent kinase 2 (Homo sapiens) (UniProt P24941); test: Inhibition of human CDK2 by kinobeads-based assay
[25] = Toxicity in Crl:WI(Han) rat assessed as decrease in HCT levels at 300 to 1000 mg/kg/day, po via gavage for 7 days; assay type: organism-based; settings: in vivo, 168 h
[26] = Solubility of compound in fasted simulated intestinal fluid at 1 mg after 4 hrs by HPLC-UV analysis; assay type: physicochemical; settings: fasted simulated intestinal fluid
Summary of the method: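 1 mg solid shaken in 1 mL FaSSIF (3 mM sodium taurocholate, 0.75 mM lecithin, phosphate buffer pH 6.5) at 900 rpm for 4 h at room temperature, then filtered. Supernatant quantified by HPLC-UV against single-point DMSO calibration. Range 1–1000 μg/mL.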

[27] = Toxicity in Crl:WI(Han) rat assessed as decrease in RBC levels at 300 to 1000 mg/kg/day, po via gavage for 7 days; assay type: organism-based; settings: in vivo, 168 h

## C[C@H]1CN(c2n[nH]c3nc(N[C@H]4CC[C@H](NS(=O)(=O)CCC(F)(F)F)CC4)ncc23)CCO1 [GSK-3186899]
[1]
  Activity: Toxic
[2]
  solubility kinetic: 99 µM (≈ 48.7 µg/mL)
Lymphoma cell line
  Activity: Non-Toxic
[3]
  selectivity ratio: 3
[4]
  IC50: > 30 µM
[5]
  Activity: 8.9%
[6]
  MTD at 168 h: 100 to 1000 mg/kg
Leishmania donovani [7]
  EC50: 1.26 µM
[8]
  Activity: Toxic
Cytochrome P450 3A4
  IC50: > 39.8 µM
Leishmania donovani [9]
  Activity: >95%
[10]
  selectivity ratio: 13
[11]
  CLH: 0.7 mL/min/g
[12]
  CLH: < 0.5 mL/min/g
[13]
  Activity: Toxic
[14]
  Activity: Toxic
[15]
  Activity: Non-Toxic
[16]
  Activity: Toxic
[17]
  Activity: Toxic
[18]
  Activity: Non-Toxic
[19]
  Activity: Non-Toxic
[20]
  Activity: Non-Toxic
[21]
  Activity: Toxic
[22]
  Activity: Non-Toxic
[23]
  Activity: Non-Toxic
[24]
  inhibition: inactive
[25]
  Activity: Toxic
[26]
  solubility at 4 h: 17 to 64 µg/mL (≈ 34.6 to 130 µM)
[27]
  Activity: Toxic
